From ChEMBL document CHEMBL3868590, “Quambalarine B, a Secondary Metabolite from Quambalaria cyanescens with Potential Anticancer Properties” (J Nat Prod, 2016)
Active and inactive are the calls of the source. No cut-off for these calls is given here.

Experiments:
NALM-6 [1] = experiment: Cytostatic activity against eFluor670-labelled human NALM6 cells assessed as live cells at 2 umol/L measured on day 5 by Hoechst-33258 staining-based FACS analysis (reference value: 98.6%); format: functional
Jurkat [2] = experiment: Inhibition of P70S6K in human Jurkat cells assessed as decrease in phosphorylated P70S6K expression at EC50 by immunoblot analysis; format: cell-based; details: TDE = time-dependent effect
Summary of the method: (§1)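 Cells prepared as for RT-qPCR (7.5 × 10^5 cells/mL). Treated either with the line-specific EC50 concentration over a time course, or 24 h with graded concentrations up to that EC50. Cells washed with phosphatase inhibitors and lysed in RIPA; 40 μg protein per lane on SDS-PAGE, then nitrocellulose. Immunoblotted for C-MYC, P70S6K, p-P70S6K (Ser424) and actin.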

NALM-6 [3] = experiment: Cytostatic activity against eFluor670-labelled human NALM6 cells assessed as live cells at 2 umol/L measured on day 4 by Hoechst-33258 staining-based FACS analysis (reference value: 98.6%); format: functional
[4] = target: Myc proto-oncogene protein (Homo sapiens) (UniProt P01106); experiment: Inhibition of C-MYC in human NALM6 cells assessed as decrease in LDHA level at EC50 measured after 24 hrs by RT-qPCR analysis; format: cell-based; details: NALM-6
[5] = Cytotoxicity against B lymphocytes in human PBMC population assessed as reduction in viable cells measured after 24 hrs by Hoechst-33258 staining-based FACS analysis; format: toxicity, cell-based, B-cell
Summary of the method: (§2)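 PBMC were isolated from blood on a Ficoll-Paque gradient and seeded at 1 × 10^5 cells/well in 400 μL RPMI1640. Cells were exposed to a range of compound concentrations for 24 h. Viable CD3+, CD14+ and CD20+ populations were measured as Hoechst 33258-negative singlets by flow cytometry. EC50 was obtained by five-parameter nonlinear regression.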

REH [6] = experiment: Cytostatic activity against human REH cells assessed as population doubling level at 2 umol/L after 6 days by Burker counting chamber (reference value: 3.55); format: functional
Summary of the method: (§3)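 Cells were seeded at 2.5 × 10^5 cells/mL in DMSO-containing medium, with or without 2 μmol/L compound. Cells were counted daily in a Bürker chamber. PDL was calculated as log(Nf/N0)/log 2 over 6 days. Values are mean ± SD of three experiments, compared with DMSO controls.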

[7] = Cytotoxicity against human PBMC assessed as reduction in viable cells measured after 24 hrs by Hoechst-33258 staining-based FACS analysis; format: toxicity, cell-based
Summary of the method: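 Human PBMC isolated on a Ficoll-Paque gradient, seeded at 1 × 10^5 cells/well in RPMI1640. Exposed 24 h to a compound concentration range; medium and DMSO negative controls. Cells stained with Hoechst 33258 and read by flow cytometry; live-cell percentage from Hoechst-negative singlets. EC50 by five-parameter nonlinear regression.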

REH [8] = experiment: Cytostatic activity against eFluor670-labelled human REH cells assessed as live cells at 2 umol/L measured on day 1 by Hoechst-33258 staining-based FACS analysis (reference value: 89.8%); format: functional
REH [9] = experiment: Cytostatic activity against eFluor670-labelled human REH cells assessed as live cells at 2 umol/L measured on day 4 by Hoechst-33258 staining-based FACS analysis (reference value: 88%); format: functional
NALM-6 [10] = experiment: Cytostatic activity against eFluor670-labelled human NALM6 cells assessed as live cells at 2 umol/L measured on day 3 by Hoechst-33258 staining-based FACS analysis (reference value: 98.6%); format: functional
Jurkat [11] = experiment: Cytostatic activity against eFluor670-labelled human Jurkat cells assessed as live cells at 2 umol/L measured on day 3 by Hoechst-33258 staining-based FACS analysis (reference value: 98.3%); format: functional
[12] = Cytotoxicity against CD14+ monocytes in human PBMC population assessed as viable cells at 15 umol/L measured after 24 hrs by Hoechst-33258 staining-based FACS analysis (reference value: 13.8%); format: toxicity, cell-based, Monocyte; details: read-out: Activity; summary of the method: as §2
[13] = target: Myc proto-oncogene protein (Homo sapiens) (UniProt P01106); experiment: Inhibition of C-MYC in human NALM6 cells assessed as decrease in GLS level at EC50 measured after 24 hrs by RT-qPCR analysis; format: cell-based; details: NALM-6
Jurkat [14] = experiment: Cytostatic activity against human Jurkat cells at 2 umol/L measured after 2 to 3 days using Burker counting chamber; format: functional, cell-based; summary of the method: as §3
NALM-6 [15] = experiment: Inhibition of P70S6K in human NALM6 cells assessed as decrease in C-MYC expression at 2 to 20 umol/L by immunoblot analysis; format: cell-based; details: TDE = time-dependent effect; summary of the method: as §1
[16] = Cytotoxicity against human REH cells assessed as reduction in viable cells measured after 24 hrs by Hoechst-33258 staining-based FACS analysis; format: functional, cell-based
Summary of the method: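 Leukemic lines kept in RPMI1640 with 10% FBS, penicillin/streptomycin, 37 °C, 5% CO2. Seeded at 2 × 10^5 cells/mL and exposed 24 h to a range of compound concentrations (DMSO stock); medium and DMSO negative controls. Live fraction taken from Hoechst 33258-negative singlets by flow cytometry. EC50 from five-parameter nonlinear regression.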

REH [17] = experiment: Cytostatic activity against human REH cells at 2 umol/L measured after 2 to 3 days using Burker counting chamber; format: functional, cell-based; summary of the method: as §3
REH [18] = experiment: Inhibition of P70S6K in human REH cells assessed as decrease in phosphorylated P70S6K expression measured after 24 hrs by immunoblot analysis; format: cell-based; summary of the method: as §1
Jurkat [19] = experiment: Cytostatic activity against eFluor670-labelled human Jurkat cells assessed as live cells at 2 umol/L measured on day 4 by Hoechst-33258 staining-based FACS analysis (reference value: 97.3%); format: functional
Jurkat [20] = experiment: Decrease in C-MYC mRNA level in human Jurkat cells at EC50 measured after 24 hrs by RT-qPCR analysis; format: functional, cell-based
[21] = target: Myc proto-oncogene protein (Homo sapiens) (UniProt P01106); experiment: Inhibition of C-MYC in human Jurkat cells assessed as decrease in LDHA level at EC50 measured after 24 hrs by RT-qPCR analysis; format: cell-based
Jurkat [22] = experiment: Inhibition of P70S6K in human Jurkat cells assessed as inhibition of phosphorylated P70S6K expression up to 20 umol/L measured after 24 hrs by immunoblot analysis; format: cell-based; summary of the method: as §1
[23] = target: Myc proto-oncogene protein (Homo sapiens) (UniProt P01106); experiment: Inhibition of C-MYC in human Jurkat cells assessed as decrease in GLS level at EC50 measured after 24 hrs by RT-qPCR analysis; format: cell-based
NALM-6 [24] = experiment: Cytostatic activity against eFluor670-labelled human NALM6 cells assessed as live cells at 2 umol/L measured on day 1 by Hoechst-33258 staining-based FACS analysis (reference value: 95.5%); format: functional
Jurkat [25] = experiment: Cytostatic activity against eFluor670-labelled human Jurkat cells assessed as live cells at 2 umol/L measured immediately after compound addition by Hoechst-33258 staining-based FACS analysis (reference value: 98.2%); format: functional
NALM-6 [26] = experiment: Inhibition of P70S6K in human NALM6 cells assessed as decrease in C-MYC expression measured after 24 hrs by immunoblot analysis; format: cell-based; summary of the method: as §1
NALM-6 [27] = experiment: Cytostatic activity against eFluor670-labelled human NALM6 cells assessed as live cells at 2 umol/L measured immediately after compound addition by Hoechst-33258 staining-based FACS analysis (reference value: 95.8%); format: functional

Chain of Myc proto-oncogene protein (Homo sapiens) (P01106 whole entry): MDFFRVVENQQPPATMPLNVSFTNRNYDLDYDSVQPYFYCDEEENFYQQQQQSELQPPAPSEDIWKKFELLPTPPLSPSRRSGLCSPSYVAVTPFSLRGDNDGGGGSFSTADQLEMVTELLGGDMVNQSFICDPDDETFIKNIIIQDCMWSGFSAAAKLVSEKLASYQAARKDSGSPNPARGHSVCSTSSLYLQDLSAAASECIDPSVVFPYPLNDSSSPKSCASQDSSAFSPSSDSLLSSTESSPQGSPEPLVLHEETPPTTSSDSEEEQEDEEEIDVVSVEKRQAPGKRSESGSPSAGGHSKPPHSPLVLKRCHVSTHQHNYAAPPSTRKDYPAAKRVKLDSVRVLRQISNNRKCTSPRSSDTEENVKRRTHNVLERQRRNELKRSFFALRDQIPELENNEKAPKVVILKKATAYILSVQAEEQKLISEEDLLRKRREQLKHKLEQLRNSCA

CCCCCC(=O)C1=C(O)C(=O)c2c(O)c(O)cc(O)c2C1=O
Activity (NALM-6 [1]): 50.1%
inhibition (Jurkat [2]): Tde
Activity (NALM-6 [3]): 96.7%
inhibition [4]: Active
EC50 at 24 h [5]: > 50 µM
Activity (REH [6]): 1.32
EC50 at 24 h [7]: 56.1 µM
Activity (REH [8]): 74.9%
Activity (REH [9]): 6.9%
Activity (NALM-6 [10]): 98.1%
Activity (Jurkat [11]): 69.2%
viability at 24 h, 15 µM [12]: 8.1%
inhibition [13]: Active
Activity (Jurkat [14]): Active
inhibition (NALM-6 [15]): Tde
EC50 [16]: 22 µM
Activity (REH [17]): Active
inhibition (REH [18]): Dose-dependent effect
Activity (Jurkat [19]): 39.5%
Activity (Jurkat [20]): Active
inhibition [21]: Active
inhibition (Jurkat [22]): Active
inhibition [23]: Active
Activity (NALM-6 [24]): 95.2%
Activity (Jurkat [25]): 98.2%
inhibition (NALM-6 [26]): Dose-dependent effect
Activity (NALM-6 [27]): 95.8%
